# From ChEMBL document CHEMBL4715736, “Identification of anticancer agents based on the thieno[2,3-b]pyridine and 1H-pyrazole molecular scaffolds” (2016)
# Columns and labels:
# Format in all cases: functional
# Conditions in all cases: read-out: Activity
# [1] = tested on: ACHN; test: Growth inhibition of human ACHN cells assessed as cell growth at 10 uM incubated for 48 hrs by sulforhodamine B assay relative to control
# How it was run: (§1)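 NCI Developmental Therapeutics Program NCI60 human tumour cell line panel, one-dose primary screen with every compound at 10 µM. Growth is expressed as % of untreated control cells (100%).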
# [2] = tested on: HOP-62; test: Growth inhibition of human HOP-62 cells assessed as cell growth at 10 uM incubated for 48 hrs by sulforhodamine B assay relative to control
# How it was run: (§2)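 Submitted to the NCI Developmental Therapeutics Program for the NCI60 human tumour cell line panel. First screen at a single 10 µM concentration. Read-out is growth relative to untreated control cells set at 100%.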
# [3] = tested on: A549; test: Growth inhibition of human A549/ATCC cells assessed as cell growth at 10 uM incubated for 48 hrs by sulforhodamine B assay relative to control
# How it was run: (§3)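 NCI Developmental Therapeutics Program NCI60 panel. Compounds that were active in the 10 µM one-dose screen went on to dose–response testing. Growth at each concentration is expressed relative to untreated control (100%). GI50 (concentration giving 50% of maximal inhibition of proliferation) and TGI (concentration giving total growth inhibition) were derived from the curves.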
# [4] = tested on: M14; test: Growth inhibition of human M14 cells assessed as cell growth at 10 uM incubated for 48 hrs by sulforhodamine B assay relative to control; how it was run: as §2
# [5] = tested on: SF-295; test: Growth inhibition of human SF-295 cells assessed as cell growth at 10 uM incubated for 48 hrs by sulforhodamine B assay relative to control
# How it was run: (§4)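 Run by the NCI Developmental Therapeutics Program as part of its 60-line human tumour panel. Each compound tested at a single 10 µM dose. Growth expressed as % relative to untreated control cells (100%).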
# [6] = tested on: NCI-H23; test: Growth inhibition of human NCI-H23 cells assessed as cell growth at 10 uM incubated for 48 hrs by sulforhodamine B assay relative to control; how it was run: as §2
# [7] = tested on: U-251; test: Growth inhibition of human U-251 cells assessed as cell growth at 10 uM incubated for 48 hrs by sulforhodamine B assay relative to control; how it was run: as §4
# [8] = tested on: HL-60(TB); test: Growth inhibition of human HL-60(TB) cells assessed as cell growth at 10 uM incubated for 48 hrs by sulforhodamine B assay relative to control
# How it was run: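 Screened by the NCI Developmental Therapeutics Program on its panel of 60 human tumour cell lines. Compounds were first tested at a single 10 µM dose, and compounds active there went to dose-response curves. Growth is expressed relative to untreated control (100%). GI50 (50% of maximal proliferation inhibition) and TGI (total growth inhibition) were derived from the dose-response data.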
# [9] = tested on: DU-145; test: Growth inhibition of human DU-145 cells assessed as cell growth at 10 uM incubated for 48 hrs by sulforhodamine B assay relative to control; how it was run: as §3
# [10] = tested on: HCT-116; test: Growth inhibition of human HCT-116 cells assessed as cell growth at 10 uM incubated for 48 hrs by sulforhodamine B assay relative to control; how it was run: as §2
# [11] = tested on: SK-MEL-28; test: Growth inhibition of human SK-MEL-28 cells assessed as cell growth at 10 uM incubated for 48 hrs by sulforhodamine B assay relative to control; how it was run: as §4
# [12] = tested on: SK-MEL-2; test: Growth inhibition of human SK-MEL-2 cells assessed as cell growth at 10 uM incubated for 48 hrs by sulforhodamine B assay relative to control; how it was run: as §4
# [13] = tested on: KM12; test: Growth inhibition of human KM12 cells assessed as cell growth at 10 uM incubated for 48 hrs by sulforhodamine B assay relative to control; how it was run: as §2
# [14] = tested on: 786-0; test: Growth inhibition of human 786-0 cells assessed as cell growth at 10 uM incubated for 48 hrs by sulforhodamine B assay relative to control; how it was run: as §3
# [15] = tested on: MDA-MB-468; test: Growth inhibition of human MDA-MB-468 cells assessed as cell growth at 10 uM incubated for 48 hrs by sulforhodamine B assay relative to control; how it was run: as §2
# [16] = tested on: TK-10; test: Growth inhibition of human TK-10 cells assessed as cell growth at 10 uM incubated for 48 hrs by sulforhodamine B assay relative to control; how it was run: as §4
# [17] = tested on: CAKI-1; test: Growth inhibition of human CAKI-1 cells assessed as cell growth at 10 uM incubated for 48 hrs by sulforhodamine B assay relative to control; how it was run: as §3
# [18] = tested on: HCC 2998; test: Growth inhibition of human HCC 2998 cells assessed as cell growth at 10 uM incubated for 48 hrs by sulforhodamine B assay relative to control; how it was run: as §3
# [19] = tested on: SR; test: Growth inhibition of human SR cells assessed as cell growth at 10 uM incubated for 48 hrs by sulforhodamine B assay relative to control; how it was run: as §4
# [20] = tested on: NCI-H522; test: Growth inhibition of human NCI-H522 cells assessed as cell growth at 10 uM incubated for 48 hrs by sulforhodamine B assay relative to control; how it was run: as §2
# [21] = tested on: SK-OV-3; test: Growth inhibition of human SK-OV-3 cells assessed as cell growth at 10 uM incubated for 48 hrs by sulforhodamine B assay relative to control; how it was run: as §4
# [22] = tested on: HT-29; test: Growth inhibition of human HT-29 cells assessed as cell growth at 10 uM incubated for 48 hrs by sulforhodamine B assay relative to control; how it was run: as §2
# [23] = tested on: BT-549; test: Growth inhibition of human BT-549 cells assessed as cell growth at 10 uM incubated for 48 hrs by sulforhodamine B assay relative to control; how it was run: as §1
SMILES,growth at 10 µM [1] [%],growth at 10 µM [2] [%],growth at 10 µM [3] [%],growth at 10 µM [4] [%],growth at 10 µM [5] [%],growth at 10 µM [6] [%],growth at 10 µM [7] [%],growth at 10 µM [8] [%],growth at 10 µM [9] [%],growth at 10 µM [10] [%],growth at 10 µM [11] [%],growth at 10 µM [12] [%],growth at 10 µM [13] [%],growth at 10 µM [14] [%],growth at 10 µM [15] [%],growth at 10 µM [16] [%],growth at 10 µM [17] [%],growth at 10 µM [18] [%],growth at 10 µM [19] [%],growth at 10 µM [20] [%],other results
CC(=O)Nc1ccc(S(=O)(=O)n2ccc(-c3ccc4c(c3)CCC(C)(C)O4)n2)cc1,79.3,94.4,57.8,64.7,60.2,56.6,66,91.9,83.5,29.9,93.1,53.5,67.4,79.8,24.9,55.1,48.8,83.3,56.4,54,–
COc1ccc(S(=O)(=O)n2ccc(-c3ccc4c(c3)CCC(C)(C)O4)n2)cc1OC,78,112,67.1,81.9,63,56,79.5,94.7,82.6,61.5,91,56.1,71.4,79.4,28.4,72.1,58.3,78.9,60.2,65.8,–
CC1(C)CCc2cc(-c3ccn(S(=O)(=O)c4ccc(C(C)(C)C)cc4)n3)ccc2O1,87.8,120,74.6,91.3,82.6,83.8,80.8,111,70,73.1,92.8,58.2,90.5,79.9,52.5,84.3,68.9,98,77.8,66.5,–
CC1(C)CCc2cc(-c3ccn(S(=O)(=O)c4ccc(C(F)(F)F)cc4)n3)ccc2O1,101,119,79.8,92.5,87.3,83.1,89.1,117,103,80.6,99.6,–,98,82.5,64.2,–,76.7,94.4,69.8,–,–
CC(=O)c1ccc2c(N)c(C(=O)Nc3ccccc3)sc2n1,102,102,89,109,108,99.2,–,108,107,108,108,107,110,97.9,87.4,108,–,106,86.5,103,growth at 10 µM [21]: 106%; growth at 10 µM [22]: 97.2%; growth at 10 µM [23]: 108%
